T cruzi growth-1 = T. cruzi intracellular proliferation inhibitors, primary screen, cell-based, beta-gal Tulahuen parasites, NIH3T3 host, luminescence | inhibition, % at 8.34 µM | T. cruzi beta-gal in NIH3T3, GalScreen luminescence, 90 h | 5.9% of 77,000 active;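 active = mean inhibition above about 93%, with at least 55% of replicates each passing it, limit read from the data, passing the limit was not always enough; inconclusive = only one of those two conditions holds; inactive = neither condition holds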
KDM4C inh = inhibitors of GASC-1 (KDM4C) histone demethylase, primary screen, biochemical, single concentration HTS; Lysine-specific demethylase 4C (Homo sapiens), Q9H3R0; GST-KDM4C 2-372, H3K9me3 peptide, LANCE TR-FRET; AID 720574, 2013; inhibition, % at 12.5 µM; 0.15% of 96,000 active;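 active = mean replicate inhibition above about 25%, with at least 55% of replicates also reaching it, limit read from the data, passing the limit was not always enough; inconclusive = only one of those two conditions met; inactive = neither condition met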
Target sequence (Q9H3R0 2-372 limits assumed): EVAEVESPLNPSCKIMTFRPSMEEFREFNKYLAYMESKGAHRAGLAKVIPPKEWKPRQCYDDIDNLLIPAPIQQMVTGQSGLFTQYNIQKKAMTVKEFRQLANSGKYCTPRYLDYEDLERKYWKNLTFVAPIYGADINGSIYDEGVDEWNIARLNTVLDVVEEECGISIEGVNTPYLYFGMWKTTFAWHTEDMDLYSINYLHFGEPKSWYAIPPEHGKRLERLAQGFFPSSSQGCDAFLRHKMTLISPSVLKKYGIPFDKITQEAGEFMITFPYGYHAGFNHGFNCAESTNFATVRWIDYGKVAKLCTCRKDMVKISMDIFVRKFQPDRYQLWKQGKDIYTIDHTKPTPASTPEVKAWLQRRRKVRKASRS
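Test system: N-terminal GST-fused human GASC-1 (KDM4C) fragment, residues 2-372; quantity: GASC-1 enzyme at 10 nM final in reaction; dosing: single dose; schedule: 30 min demethylation and 1 h detection at room temperature; signal: LANCE TR-FRET, excitation 340 nm, emissions 618 and 671 nm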
IDH1 R132H inh = inhibitors of IDH1 R132H reductase, primary screen, biochemical, plate reader, single point; AID 624101, 2012; 0.18% of 70,000 active; Isocitrate dehydrogenase [NADP] cytoplasmic (Homo sapiens), O75874; diaphorase/resazurin fluorescence, 60 min; inhibition, % at 10 µM; in the data active = inhibition above about 34%; inconclusive = no clear call, values can overlap the other calls; inactive = below about 11%;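 also: 0% = DMSO and 100% = no enzyme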
Pf Dd2 growth = P. falciparum Dd2 growth inhibitors, primary screen, SYBR Green fluorescence, single dose replicates; 72 h; stronger effect = lower value; activity change, % at 10 µM; 2.3% of 94,000 active; in the data active = activity change below about -80%; inconclusive = no clear call, values can overlap the other calls
T cruzi growth-2 = T. cruzi intracellular proliferation inhibitors, confirmation, cell-based, NIH3T3 host, beta-gal parasite, luminescence, cherry-pick | 72% of 5,600 active | T. cruzi beta-gal in NIH3T3, GalScreen luminescence, 90 h | inhibition, % at 8.35 µM | AID 651739, 2012 | shares compounds with T cruzi growth-1;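 active = mean replicate inhibition above about 95% and at least 55% of replicates individually reaching it, limit read from the data; inconclusive = only one of the two criteria is met; inactive = neither criterion is met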
T cruzi growth-3 = inhibitors of intracellular T. cruzi replication, confirmation, NIH3T3 host cells, beta-gal parasites, cherry-pick, set 2; T. cruzi beta-gal in NIH3T3, GalScreen luminescence, 90 h; inhibition, % at 2.09 µM; shares compounds with T cruzi growth-1; 21% of 5,600 active;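 active = mean inhibition above about 95%, with at least 55% of replicates also reaching it, limit read from the data; inconclusive = meets just one of the two conditions; inactive = meets neither condition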;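 also: plate controls were neutral control median for no effect and positive control median for full effect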
3T3 cytotox = cytotoxicity in mouse NIH/3T3 fibroblasts, confirmation, cytotoxicity control for T. cruzi proliferation inhibitor project, cell-based, cherry-pick, single point; shares compounds with T cruzi growth-1; cytotoxicity (signal decrease), % at 8.35 µM; NIH/3T3 viability, CellTiter-Glo ATP luminescence, 90 h; AID 651742, 2012; 14% of 5,600 active;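 active = mean signal decrease across replicates above about 35% based on untreated-well scatter, with enough replicates individually passing, limit read from the data; inconclusive = no rule stated though some were filed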;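 also: 0% = median of neutral control wells and 100% = median of positive control wells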
3T3 cytotox 2 = NIH/3T3 fibroblast cytotoxicity, confirmation, cytotoxicity control, cell-based, cherry-pick, single point, set 2. shares compounds with T cruzi growth-1. inhibition, % at 24.9 µM. 56% of 5,600 active. NIH/3T3 viability, CellTiter-Glo ATP luminescence, 90 h;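 active = mean loss of cell viability signal at or above a set limit, and enough replicates individually reaching it; inconclusive = meets only the mean limit or only the replicate share; inactive = meets neither condition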;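 also: 0% = median of neutral control wells and 100% = median of positive control wells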
* hit, by the source's call; u = inconclusive; x = no result shown. Rows were chosen to be rich in hits. Some 5.9% of all compounds tested hit in one or more screens of this group.

SMILES | T cruzi growth-1 | KDM4C inh | IDH1 R132H inh | Pf Dd2 growth | T cruzi growth-2 | T cruzi growth-3 | 3T3 cytotox | 3T3 cytotox 2
C[C@H]1CN([C@@H](C)CO)C(=O)c2cc(C3=CCCCC3)cnc2O[C@@H]1CN(C)Cc1cccc(F)c1 | 29 | 0 | -2 | -14 | x | x | x | x
COc1ccc(NC(=O)Nc2ccc3c(c2)C(=O)N([C@H](C)CO)C[C@H](C)[C@@H](CN(C)S(=O)(=O)c2ccc(F)cc2)OCCCC[C@H](C)O3)cc1 | 113* | 17 | 1 | -49 | 110* | 39 | 15 | 2
C=C1C2CCC3[C@]4(C)CCC[C@@](C)(C(=O)O)C4CC[C@]3(C2)C1OC(C)=O (some centres not stated) | x | x | 0 | x | x | x | x | x
C/C=C/c1cnc2c(c1)C(=O)N([C@H](C)CO)C[C@@H](C)[C@@H](CN(C)C(=O)C1CCCCC1)O2 | 9 | 0 | 0 | 17 | x | x | x | x
O=C(CC1CC1)N1CC2(C1)[C@H](c1ccccc1)[C@H](CO)N2Cc1cccc(F)c1 | x | 0 | x | 16 | x | x | x | x
C[C@@H]1CCCCO[C@@H](CN(C)C(=O)CCC(F)(F)F)[C@H](C)CN([C@@H](C)CO)C(=O)c2cc(N(C)C)ccc2O1 | u | 6 | -4 | -3 | 50 | 64 | -29 | -18
OC[C@H]1[C@@H](c2ccc(-c3ccc(F)cc3)cc2)[C@H]2CN(CCC(F)(F)F)CCCCN21 | 102* | -2 | x | -50 | 103* | 81 | 57* | 105*
Cc1ccc(S(=O)(=O)N(C)C[C@H]2OCCCC[C@@H](C)Oc3ccc(NS(=O)(=O)c4ccccc4)cc3C(=O)N([C@H](C)CO)C[C@H]2C)cc1 | u | -1 | x | -83* | 101* | 73 | 4 | -5
C[C@@H]1CN([C@@H](C)CO)C(=O)Cc2cc(NC(=O)C3CCCCC3)ccc2O[C@@H]1CN(C)CC1CC1 | 97* | 0 | 0 | -8 | 21 | 10 | 3 | 7
N#C[C@@H]1[C@@H](c2ccc(-c3cccc(F)c3)cc2)[C@H](CO)N1C(=O)NC1CCCC1 | 97* | -1 | x | -62 | 105* | 95 | 24 | 38*
CC(=O)N1[C@@H]2c3cccc(=O)n3C[C@@H]2[C@@H](CO)[C@@H]1C(=O)NC1CCCCC1 | 7 | 5 | x | -1 | x | x | x | x
N#Cc1c(NC(=O)Cn2c(=O)oc3cc(Br)ccc32)sc2c1CCCC2 | x | x | 0 | x | x | x | x | x
C[C@@H]1CN([C@@H](C)CO)S(=O)(=O)c2ccc(C#CC3CC3)cc2O[C@H]1CN(C)C(=O)Nc1cc(F)ccc1F | 104* | 0 | x | -37 | 106* | 71 | 38* | 33*
Cc1ccc(S(=O)(=O)N(C)C[C@H]2Oc3cc(-c4cccc(F)c4)ccc3S(=O)(=O)N([C@H](C)CO)C[C@H]2C)cc1 | 121* | 0 | -1 | -7 | 102* | 94 | 24 | 43*
CCc1cnc(N2[C@@H](C#N)[C@@H](c3ccc(C#Cc4ccccc4F)cc3)[C@@H]2CO)s1 | 100* | -1 | x | -24 | 90 | 109* | -18 | 62*
CO[C@@H]1CN(C)C(=O)c2ccc(NC(=O)C3CC3)cc2OC[C@@H](C)N(C(=O)c2ccccn2)C[C@@H]1C | 40 | -1 | 0 | -18 | x | x | x | x
C[C@H]1CCCCO[C@H](CN(C)Cc2ccc(C(F)(F)F)cc2)[C@@H](C)CN([C@@H](C)CO)C(=O)c2cc(NC(=O)Nc3ccccc3)ccc2O1 | 68 | -1 | -1 | -6 | x | x | x | x
C[C@H](CO)N1C[C@H](C)[C@H](CN(C)C(=O)Nc2ccc(F)cc2)Oc2ncc(C#Cc3ccccc3)cc2C1=O | 110* | -3 | x | -67 | 80 | 31 | 57* | 103*
Cc1ccc(S(=O)(=O)N(C)C[C@H]2Oc3c(NC(=O)C4CCCCC4)cccc3C(=O)N([C@H](C)CO)C[C@H]2C)cc1 | 44 | x | x | -26 | x | x | x | x

Bioassay records: PubChem BioAssay, Broad Institute
